Screening data as filed in PubChem BioAssay.
EBNA-1 inhibitor = blocks EBNA-1 binding to DNA; inhibition, % at 14.8 µM; 300,000 compounds, 0.34% hits; EBNA-1 DNA binding, fluorescence polarization; in the data active = inhibition above about 28%
FGF22 binding = shifts melting point of recombinant human FGF22. Q9HCT0. recombinant FGF22 thermal shift, SYPRO orange fluorescence; percent of sucrose octasulfate shift, DMSO zero. activity (Tm shift, normalised), % at 9.99 µM. 340,000 compounds, 1.5% hits. AID 651658;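 active = mean Tm shift, scaled 0 neutral to 100 positive control, at about 1.3% or above, every replicate too, limit read from the data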
Target sequence (Q9HCT0 whole entry, looked up): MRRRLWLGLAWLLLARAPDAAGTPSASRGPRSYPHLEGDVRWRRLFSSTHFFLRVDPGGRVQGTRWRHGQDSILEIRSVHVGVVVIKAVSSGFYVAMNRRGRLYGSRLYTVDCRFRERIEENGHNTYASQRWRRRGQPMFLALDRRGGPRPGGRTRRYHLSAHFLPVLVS
ZTA counter = ZTA (EBV) inhibition in EBNA-1 counter-screen; P03206; ZTA-DNA binding, fluorescence polarization; inhibition, % at 11 µM; 320,000 compounds, 0.15% hits; AID 2234; in the data active = inhibition above about 33%
Target sequence (P03206 whole entry, looked up): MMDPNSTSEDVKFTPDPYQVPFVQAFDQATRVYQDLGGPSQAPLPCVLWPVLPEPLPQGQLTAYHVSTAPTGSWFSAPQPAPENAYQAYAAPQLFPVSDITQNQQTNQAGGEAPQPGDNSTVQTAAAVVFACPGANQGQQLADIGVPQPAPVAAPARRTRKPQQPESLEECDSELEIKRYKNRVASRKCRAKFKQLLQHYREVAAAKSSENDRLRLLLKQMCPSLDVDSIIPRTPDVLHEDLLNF
NS3 helicase inh = inhibitors of Hepatitis C virus NS3 helicase; NS3 helicase DNA unwinding, Cy5 molecular beacon fluorescence; inhibition, % at 10.9 µM; 290,000 compounds, 0.56% hits; AID 1800;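 active = inhibition above the mean of all tested compounds plus 3 SD, set per campaign, cut at about 35% in these data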;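 note: 0% = DMSO wells and 100% = thioflavine S control wells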
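System: HCV NS3 helicase fragment; control set: DMSO and thioflavine S; technique: Cy5 fluorescence at 0 and 60 min, beacon hairpin quenching; reagent: beacon DNA duplex substrate plus ATP; replicates: singlicate; schedule: 1 h reaction at 25 °C, ATP-initiated; medium: MOPS buffer pH 6.5 with MgCl2, DTT, Tween20, BSA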
FID counter = displaces DNA intercalator in HCV helicase counter-screen; 290,000 compounds, 0.17% hits; AID 1845; DNA fluorescent intercalator displacement, fluorescence; inhibition, % at 7.9 µM; in the data active = inhibition above about 37%;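 note: 0% = vehicle and 100% = reference compound; higher means more ethidium bromide displaced from hairpin DNA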
NR3A LBD binder = modulators (binders) of human NR3A ligand-binding domain; NR3A LBD differential scanning fluorimetry, Tm shift; 0% = protein alone, 100% = glycine-bound protein; Tm shift relative to glycine control, % at 25 µM; 340,000 compounds, 2.5% hits;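 active = melting temperature shift of at least 10% of the positive control shift, at one fixed dose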
Starred values were filed as active, the others as inactive. Hits are enriched below; roughly 3.6% of the tested compounds scored in any of these assays.

`COc1ccc(NC(=O)N(C)C[C@@H]2OCCCC[C@@H](C)Oc3ccc(NS(=O)(=O)c4ccc(Cl)cc4)cc3C(=O)N([C@@H](C)CO)C[C@H]2C)cc1` gave FGF22 binding 0.
`COc1ccc(NC(=O)NC[C@@H]2CC[C@@H](Cc3ccc(-c4ccccc4)cc3)O2)cc1` gave FGF22 binding 1 and NR3A LBD binder 11*.
For COc1cccc(Nc2nc3cc(OC)ccc3cc2C#N)c1 the results were EBNA-1 inhibitor 8, FGF22 binding 0, ZTA counter -25, NS3 helicase inh -21, FID counter -6 and NR3A LBD binder -1.
Screening C#CCOCCOCCOCCNc1nc(N2CCN(C(=O)[C@H](CCCCN)n3cc([C@@H](N)CC(C)C)nn3)CC2)nc(N2CCN(C(=O)[C@H](Cc3ccc(O)cc3)n3cc([C@@H](N)CC(C)C)nn3)CC2)n1 returned EBNA-1 inhibitor -6, ZTA counter -28, NS3 helicase inh -70, FID counter 44* and NR3A LBD binder 6.
`CCC(=O)N(C)C[C@H]1Oc2ncc(C#CCC(C)C)cc2C(=O)N([C@H](C)CO)C[C@@H]1C` gave FGF22 binding 0.
For Cc1sc2nc(SCC(=O)NCc3ccco3)n(Cc3ccccc3)c(=O)c2c1C the results were EBNA-1 inhibitor 15, ZTA counter -20, NS3 helicase inh 12, FID counter -29 and NR3A LBD binder -1.
Screening CNC(=S)N(Cc1ccc2c(c1)OCO2)C1CC(=O)N(c2ccc(F)cc2)C1=O (configuration not stated) returned EBNA-1 inhibitor -4, ZTA counter -1, NS3 helicase inh -3, FID counter 1 and NR3A LBD binder 22*.
For Cc1ccc(C(=O)Nn2c(O)c(C=C3N=c4ccccc4=N3)sc2=S)cc1 the results were EBNA-1 inhibitor 4, ZTA counter 6, NS3 helicase inh 5, FID counter 25 and NR3A LBD binder 27*.
For Cc1nc(-c2cccc(NC(=O)c3cccs3)c2)cs1 the results were EBNA-1 inhibitor 2, ZTA counter 23, NS3 helicase inh -3, FID counter -9 and NR3A LBD binder 0.
For CC(NC(=O)c1ccccc1NS(C)(=O)=O)c1ccccc1 (configuration not stated) the results were EBNA-1 inhibitor 5, ZTA counter 4, NS3 helicase inh 19, FID counter -2 and NR3A LBD binder 20*.
For O=C(O)CCn1ncc2ccccc2c1=O the results were EBNA-1 inhibitor -6, FGF22 binding 43*, ZTA counter -2, NS3 helicase inh -5, FID counter 2 and NR3A LBD binder 0.
COc1cc(OC)cc(C(=O)N/N=C2/SCC(=O)N2Cc2ccco2)c1 was read as EBNA-1 inhibitor 3, FGF22 binding 0, ZTA counter 5, NS3 helicase inh -1, FID counter 3 and NR3A LBD binder -1.
`COc1ccc(NC(=O)NNC(=O)COc2ccc(Cl)cc2C)cc1OC` gave EBNA-1 inhibitor 7, FGF22 binding 0, ZTA counter 1, NS3 helicase inh 4, FID counter -20 and NR3A LBD binder -3.
Screening CCO[C@@H]1OC(C(=O)O)=C[C@H](C2CC2)[C@H]1CCCO returned EBNA-1 inhibitor 2, FGF22 binding 44*, ZTA counter 5, NS3 helicase inh 4, FID counter -8 and NR3A LBD binder 3.
For CN(C)C(=O)C[C@@H]1C[C@H]2c3cc(NC(=O)c4ccc5c(c4)OCO5)ccc3O[C@H]2[C@@H](CO)O1 the results were FGF22 binding 0.
For C#CCOCCOCCOCCNc1nc(N2CCN(C(=O)CCCCCCCCCCNC(=O)[C@H]([C@@H](C)CC)n3cc(CCCCN=C(N)N)nn3)CC2)nc(N2CCN(C(=O)CCCCCCCCCCNC(=O)[C@H](CCCN=C(N)N)n3cc(C[C@@H](C)CC)nn3)CC2)n1 the results were EBNA-1 inhibitor 2 and ZTA counter 137*.
`O=S(=O)(c1ccc(-c2csc(Nc3ccc(F)cc3)n2)cc1)N1CCCC1` gave EBNA-1 inhibitor 7, FGF22 binding 0, ZTA counter 17, NS3 helicase inh -3, FID counter 0 and NR3A LBD binder 24*.
C[C@@H]1CN([C@H](C)CO)C(=O)c2cccc(NS(=O)(=O)c3cccs3)c2O[C@@H]1CN(C)S(=O)(=O)c1ccccc1 was read as FGF22 binding 0.
`C[C@H]1CN([C@@H](C)CO)C(=O)c2cc(NC(=O)Nc3cccc4ccccc34)ccc2O[C@@H]1CN(C)S(=O)(=O)c1ccc(Cl)cc1` gave FGF22 binding 0.
Screening Cc1occc1C(=O)N/N=C/c1c(O)ccc2ccccc12 returned EBNA-1 inhibitor -8, FGF22 binding 0, ZTA counter 0, NS3 helicase inh 18, FID counter -1 and NR3A LBD binder 32*.
COc1ccccc1/C=c1\sc2nc(-c3ccco3)nn2c1=O was read as EBNA-1 inhibitor -11, ZTA counter 1, NS3 helicase inh 16, FID counter -10 and NR3A LBD binder 2.
COc1ccc(-c2ccc3c(c2)O[C@H](CN(C)C)[C@H](C)CN([C@@H](C)CO)S3(=O)=O)cc1 was read as FGF22 binding 0.
Screening CSc1ccc(/C=N/NC(=O)c2ccc(O)cc2)cc1 returned EBNA-1 inhibitor -11, FGF22 binding 0, ZTA counter 1, NS3 helicase inh 3, FID counter -2 and NR3A LBD binder 26*.
Screening COc1ccc(/C=N/Nc2cc(C)nc(-n3nc(C)cc3C)n2)cc1 returned EBNA-1 inhibitor -2, ZTA counter 4, NS3 helicase inh -14, FID counter -18 and NR3A LBD binder -13.
Cc1c(/C=N\NC(=O)c2c[nH]c3ccccc23)cnn1C was read as EBNA-1 inhibitor 11, FGF22 binding 44*, ZTA counter -4, NS3 helicase inh -4, FID counter 2 and NR3A LBD binder -7.
Screening COc1ccc(-c2cc(-c3ccc(OC)c(OC)c3)n[nH]2)c(O)c1 returned EBNA-1 inhibitor 2, ZTA counter -11, NS3 helicase inh -15, FID counter -15 and NR3A LBD binder 0.
O=C(Nc1ccc(Cl)c(Cl)c1)N[C@@H]1CC[C@H](CCNC(=O)c2ccc(F)cc2)O[C@H]1CO was read as FGF22 binding 0.
CSc1nc(Oc2ccccc2)c2sccc2n1 was read as EBNA-1 inhibitor -10, ZTA counter 3, NS3 helicase inh -1, FID counter -6 and NR3A LBD binder -1.
`COc1ccc([Si](C)(C)[C@H]2[C@H](CCn3cc(CCO)nn3)O[C@@]3(C(=O)N(C)c4c(Br)cc(C)cc43)[C@@H]2C)cc1` gave FGF22 binding -1.
O=c1[nH]c2ccc(S(=O)(=O)N3CCN(Cc4ccccc4)CC3)cc2[nH]c1=O was read as EBNA-1 inhibitor -4, FGF22 binding 0, ZTA counter -9, NS3 helicase inh -5, FID counter -3 and NR3A LBD binder 11*.
